Reference: ChEMBL document CHEMBL4261620, “Design, synthesis, and biological evaluation of 4-chloro-2H-thiochromenes featuring nitrogen-containing side chains as potent antifungal agents” (Bioorg Med Chem Lett, 2018)
≈ marks a conversion by molar mass, not a printed value.

Columns and labels:
[1] = test system: Aspergillus fumigatus; assay: Antifungal activity against Aspergillus fumigatus cgmcc 3.7795 after 2 to 7 days by broth microdilution method; type: functional
Method in brief: (§1)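 Broth microdilution in 96-well plates per NCCLS. Compounds and fluconazole reference dissolved in DMSO, serially diluted in growth medium, then inoculum suspension added, final concentrations 128 to 0.25 µg/mL (twofold series). Incubated at 32°C. MIC read visually after 2-7 d.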

[2] = test system: Cryptococcus neoformans; assay: Antifungal activity against Cryptococcus neoformans cgmcc 2.3161 after 2 to 7 days by broth microdilution method; type: functional; method in brief: as §1
[3] = test system: Candida tropicalis; assay: Antifungal activity against Candida tropicalis cgmcc 2.3739 after 2 to 7 days by broth microdilution method; type: functional; method in brief: as §1
[4] = test system: Candida albicans; assay: Antifungal activity against fluconazole-resistant Candida albicans 103 after 2 to 7 days by broth microdilution method; type: functional
Method in brief: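 Broth microdilution per NCCLS. Compounds dissolved in DMSO, serially diluted in growth medium, then inoculum suspension added to give final concentrations of 128 to 0.25 µg/mL (twofold steps). Plates incubated at 32°C. MIC read by visual observation after 2-7 d. Fluconazole served as reference drug.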

[5] = test system: Candida albicans; assay: Antifungal activity against fluconazole-sensitive Candida albicans ATCC SC5314 after 2 to 7 days by broth microdilution method; type: functional; method in brief: as §1
[6] = test system: Candida albicans; assay: Antifungal activity against Candida albicans cpcc 400616 after 2 to 7 days by broth microdilution method; type: functional; method in brief: as §1
[7] = test system: HT-29; assay: Cytotoxicity against human HT-29 cells by MTT assay; type: cell-based
[8] = test system: A549; assay: Cytotoxicity against human A549 cells by MTT assay; type: cell-based
[9] = test system: HepG2; assay: Cytotoxicity against human HepG2 cells by MTT assay; type: cell-based
[10] = test system: H9c2; assay: Cytotoxicity against rat H9c2 cells by MTT assay; type: cell-based

ClC1=C(CN2CCCCC2)CSc2ccc(Br)cc21
MIC [1]: > 128 µg/mL | MIC [2]: 4 µg/mL (≈ 11.2 µM) | MIC [3]: 128 µg/mL (≈ 357 µM) | MIC [4]: 64 µg/mL (≈ 178 µM) | MIC [5]: 8 µg/mL (≈ 22.3 µM) | MIC [6]: 32 µg/mL (≈ 89.2 µM)

Cc1ccc2c(c1)C(=O)CCS2
MIC [1]: > 128 µg/mL | MIC [2]: 32 µg/mL (≈ 180 µM) | MIC [3]: 4 µg/mL (≈ 22.4 µM) | MIC [4]: 64 µg/mL (≈ 359 µM) | MIC [5]: 8 µg/mL (≈ 44.9 µM) | MIC [6]: 16 µg/mL (≈ 89.8 µM)

O=CC1=C(Cl)c2cc(F)ccc2SC1
MIC [1]: > 128 µg/mL | MIC [2]: 32 µg/mL (≈ 140 µM) | MIC [3]: 16 µg/mL (≈ 70 µM) | MIC [4]: 64 µg/mL (≈ 280 µM) | MIC [5]: 64 µg/mL (≈ 280 µM) | MIC [6]: 64 µg/mL (≈ 280 µM)

Fc1ccc2c(c1)C(Cl)=C(CN1CCCC1)CS2
MIC [1]: > 128 µg/mL | MIC [2]: 4 µg/mL (≈ 14.1 µM) | MIC [3]: 16 µg/mL (≈ 56.4 µM) | MIC [4]: 64 µg/mL (≈ 226 µM) | MIC [5]: 8 µg/mL (≈ 28.2 µM) | MIC [6]: 8 µg/mL (≈ 28.2 µM)

Cc1ccc2c(c1)C(Cl)=C(C=O)CS2
MIC [1]: > 128 µg/mL | MIC [2]: 64 µg/mL (≈ 285 µM) | MIC [3]: 64 µg/mL (≈ 285 µM) | MIC [4]: 64 µg/mL (≈ 285 µM) | MIC [5]: 16 µg/mL (≈ 71.2 µM) | MIC [6]: 32 µg/mL (≈ 142 µM)

Fc1ccc2c(c1)C(Cl)=C(Cn1ccnc1)CS2
MIC [1]: > 128 µg/mL | MIC [2]: 32 µg/mL (≈ 114 µM) | MIC [3]: 8 µg/mL (≈ 28.5 µM) | MIC [4]: 64 µg/mL (≈ 228 µM) | MIC [5]: 4 µg/mL (≈ 14.2 µM) | MIC [6]: 16 µg/mL (≈ 57 µM)

CC(C)NCC1=C(Cl)c2cc(Br)ccc2SC1
MIC [1]: > 128 µg/mL | MIC [2]: 4 µg/mL (≈ 12 µM) | MIC [3]: > 128 µg/mL | MIC [4]: 16 µg/mL (≈ 48.1 µM) | MIC [5]: 4 µg/mL (≈ 12 µM) | MIC [6]: 8 µg/mL (≈ 24 µM)

CCN(CC)CC1=C(Cl)c2cc(C)ccc2SC1
MIC [1]: > 128 µg/mL | MIC [2]: 8 µg/mL (≈ 28.4 µM) | MIC [3]: 64 µg/mL (≈ 227 µM) | MIC [4]: 64 µg/mL (≈ 227 µM) | MIC [5]: 32 µg/mL (≈ 114 µM) | MIC [6]: 32 µg/mL (≈ 114 µM)

CC(C)N(CC1=C(Cl)c2cc(Cl)ccc2SC1)C(C)C
MIC [1]: > 128 µg/mL | MIC [2]: 64 µg/mL (≈ 194 µM) | MIC [3]: 64 µg/mL (≈ 194 µM) | MIC [4]: 64 µg/mL (≈ 194 µM) | MIC [5]: 4 µg/mL (≈ 12.1 µM) | MIC [6]: 4 µg/mL (≈ 12.1 µM)

ClC1=C(CN2CCCC2)CSc2ccc(Cl)cc21
MIC [1]: > 128 µg/mL | MIC [2]: 4 µg/mL (≈ 13.3 µM) | MIC [3]: 4 µg/mL (≈ 13.3 µM) | MIC [4]: > 128 µg/mL | MIC [5]: 1 µg/mL (≈ 3.33 µM) | MIC [6]: 32 µg/mL (≈ 107 µM)

CCN(CC)CC1=C(Cl)c2cc(F)ccc2SC1
MIC [1]: > 128 µg/mL | MIC [2]: 2 µg/mL (≈ 7 µM) | MIC [3]: 2 µg/mL (≈ 7 µM) | MIC [4]: 64 µg/mL (≈ 224 µM) | MIC [5]: 8 µg/mL (≈ 28 µM) | MIC [6]: 8 µg/mL (≈ 28 µM)

Cc1ccc2c(c1)C(Cl)=C(CN1CCCCC1)CS2
MIC [1]: > 128 µg/mL | MIC [2]: 16 µg/mL (≈ 54.4 µM) | MIC [3]: 64 µg/mL (≈ 218 µM) | MIC [4]: 128 µg/mL (≈ 436 µM) | MIC [5]: 16 µg/mL (≈ 54.4 µM) | MIC [6]: 32 µg/mL (≈ 109 µM)

CC(C)NCC1=C(Cl)c2cc(F)ccc2SC1
MIC [1]: 64 µg/mL (≈ 235 µM) | MIC [2]: 4 µg/mL (≈ 14.7 µM) | MIC [3]: 2 µg/mL (≈ 7.36 µM) | MIC [4]: 64 µg/mL (≈ 235 µM) | MIC [5]: 2 µg/mL (≈ 7.36 µM) | MIC [6]: 8 µg/mL (≈ 29.4 µM)

ClC1=C(Cn2ccnc2)CSc2ccc(Br)cc21
MIC [1]: > 128 µg/mL | MIC [2]: 8 µg/mL (≈ 23.4 µM) | MIC [3]: > 128 µg/mL | MIC [4]: > 128 µg/mL | MIC [5]: 16 µg/mL (≈ 46.8 µM) | MIC [6]: 64 µg/mL (≈ 187 µM)

ClC1=C(Cn2cncn2)CSc2ccc(Cl)cc21
MIC [1]: > 128 µg/mL | MIC [2]: 4 µg/mL (≈ 13.4 µM) | MIC [3]: 32 µg/mL (≈ 107 µM) | MIC [4]: 32 µg/mL (≈ 107 µM) | MIC [5]: 8 µg/mL (≈ 26.8 µM) | MIC [6]: 16 µg/mL (≈ 53.7 µM)

CN1CCN(CC2=C(Cl)c3cc(Cl)ccc3SC2)CC1
MIC [1]: > 128 µg/mL | MIC [2]: 4 µg/mL (≈ 12.1 µM) | MIC [3]: 64 µg/mL (≈ 194 µM) | MIC [4]: 64 µg/mL (≈ 194 µM) | MIC [5]: 16 µg/mL (≈ 48.6 µM) | MIC [6]: 32 µg/mL (≈ 97.2 µM)

O=C1CCSc2ccc(Br)cc21
MIC [1]: > 128 µg/mL | MIC [2]: 64 µg/mL (≈ 263 µM) | MIC [3]: 16 µg/mL (≈ 65.8 µM) | MIC [4]: 64 µg/mL (≈ 263 µM) | MIC [5]: 8 µg/mL (≈ 32.9 µM) | MIC [6]: 32 µg/mL (≈ 132 µM)

OC(Cn1cncn1)(Cn1cncn1)c1ccc(F)cc1F [FLUCONAZOLE]
IC50 [7]: > 100 µg/mL | IC50 [8]: > 100 µg/mL | MIC [1]: > 128 µg/mL | IC50 [9]: > 100 µg/mL | MIC [2]: 1 µg/mL (≈ 3.27 µM) | MIC [3]: 2 µg/mL (≈ 6.53 µM) | MIC [4]: 32 µg/mL (≈ 104 µM) | MIC [5]: 1 µg/mL (≈ 3.27 µM) | MIC [6]: 4 µg/mL (≈ 13.1 µM) | IC50 [10]: > 100 µg/mL
